Source: ChEMBL document CHEMBL4251573, “Synthesis and biological evaluation of N-substituted 3-oxo-1,2,3,4-tetrahydro-quinoxaline-6-carboxylic acid derivatives as tubulin polymerization inhibitors” (Eur J Med Chem, 2018)

What was measured:
HeLa [1] = assay: Induction of apoptosis in human HeLa cells assessed as necrotic cells at 0.10 uM after 24 hrs by annexin V-FITC/propidium iodide staining-based flow cytometric method (reference value: 0.15%); assay type: functional
HeLa [2] = assay: Induction of apoptosis in human HeLa cells assessed as late apoptotic cells at 0.10 uM after 24 hrs by annexin V-FITC/propidium iodide staining-based flow cytometric method (reference value: 0.15%); assay type: functional
HeLa [3] = assay: Induction of apoptosis in human HeLa cells assessed as late apoptotic cells at 0.15 uM after 24 hrs by annexin V-FITC/propidium iodide staining-based flow cytometric method (reference value: 0.15%); assay type: functional
HeLa [4] = assay: Induction of apoptosis in human HeLa cells assessed as necrotic cells at 0.15 uM after 24 hrs by annexin V-FITC/propidium iodide staining-based flow cytometric method (reference value: 0.15%); assay type: functional
HeLa [5] = assay: Disruption of microtubule network in human HeLa cells after 24 hrs by Hoechst 33342 staining-based immunofluorescence microscopic method; assay type: cell-based
Summary of the method: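 HeLa cells were plated at 4000 per well for 24 h, then exposed for 24 h to vehicle or drug (0.1-0.2 μM). Fixation was 4% paraformaldehyde, 10 min, 4 °C, then 0.1% Triton X-100, 5 min, and 1% BSA block, 1 h. Staining used anti-α-tubulin (1:100, 12 h, 4 °C), then FITC anti-mouse IgG (1:100, 30 min, 37 °C), with Hoechst 33342 for nuclei. Imaged by fluorescence microscopy.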

HeLa [6] = assay: Induction of apoptosis in human HeLa cells assessed as viable cells at 0.20 uM after 24 hrs by annexin V-FITC/propidium iodide staining-based flow cytometric method (reference value: 97.39%); assay type: functional; conditions: read-out: Activity
HeLa [7] = assay: Cell cycle arrest in human HeLa cells assessed as accumulation at G2/M phase after 24 hrs by propidium iodide staining-based flow cytometric method; assay type: functional
HeLa [8] = assay: Cell cycle arrest in human HeLa cells assessed as accumulation at G2/M phase at 0.10 uM after 24 hrs by propidium iodide staining-based flow cytometric method (reference value: 19.9%); assay type: functional
Sus scrofa = organism: Sus scrofa; assay: Competitive binding affinity to porcine brain tubulin preincubated for 1 hr followed by colchicine addition measured after 1 hr by fluorescence assay
Summary of the method: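 Tubulin (4 μM) in 80 mM PIPES pH 6.9, 2 mM MgCl2 and 0.5 mM EGTA was preincubated 1 h at 37 °C with 0.1, 1, 5 or 10 μM test agent, with DMSO as control. Colchicine (10 μM) was then added for another 1 h at 37 °C. Tubulin-colchicine fluorescence was read at ex 340/em 435 nm and normalized to DMSO; at least three replicates, mean ± SD.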

HeLa [9] = assay: Cell cycle arrest in human HeLa cells assessed as accumulation at G0/G1 phase at 0.10 uM after 24 hrs by propidium iodide staining-based flow cytometric method (reference value: 62.2%); assay type: functional
HeLa [10] = assay: Cell cycle arrest in human HeLa cells assessed as accumulation at S phase at 0.20 uM after 24 hrs by propidium iodide staining-based flow cytometric method (reference value: 10.3%); assay type: functional

With `COC(=O)c1ccc2c(c1)NC(=O)CN2C(=O)c1cc(OC)c(OC)c(OC)c1` the Activity (HeLa [1]) was 3.9%, the Activity (HeLa [2]) was 7.87% and the Activity (HeLa [3]) was 9.95%. The Activity (HeLa [4]) was 3.81%, the Activity (HeLa [5]) was “Dose-dependent effect” and the viability at 0.2 µM (HeLa [6]) was 62.2%. For the same compound, the Activity (HeLa [7]) was “Dose-dependent effect”, the Activity (HeLa [8]) was 21.8% and the Activity (Sus scrofa) was “Dose-dependent effect”. It also gave an Activity (HeLa [9]) of 55.2% and an Activity (HeLa [10]) of 8%.
